In PMC6763203 (Molecular pharmaceutics, 2019):

Experiments:
[1] = Hepatic microsome stability assay; format: in vitro ADME, human
S. aureus ATCC 29213 = experiment: Prevention of biofilm formation, microtiter dish assay; format: cell-based, Staphylococcus aureus; conditions: 2 μg/mL, 24 h
In short: (§1)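 Static biofilm prevention assay with S. aureus ATCC 29213 or MRSA clinical isolates from local hospitals in central China. Strains were grown in TSB plus 1% glucose in 96-well tissue-culture plates with test compound (0.0125–8 μg/mL) for 24 h. Wells were washed with sterile water and stained with 0.1% (w/v) crystal violet. Stain was solubilised in 95% ethanol and read at 540 nm. Results are reduction in biofilm mass, from three independent experiments in triplicate.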

MRSA [2] = experiment: MRSA mouse peritonitis model; format: in vivo; conditions: for MRSA in blood or kidney of the survived mice: 14 days after administration
[3] = Hepatic microsome stability assay; format: in vitro ADME, mouse
MRSA [4] = experiment: Prevention of biofilm formation, microtiter dish assay; format: cell-based, Staphylococcus aureus; conditions: for inhibition of biofilm formation: 0.0125–8 μg/mL, 24 h
In short: as §1

[5] = Plasma protein binding by equilibrium dialysis; format: in vitro ADME, human; conditions: 5 μM, 37 °C, 6 hours
In short: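 Equilibrium dialysis with test compound at 5 μM initial in the plasma chamber against PBS in the receiver chamber. Shaken at 37 °C for 6 h. Samples from both chambers were matrix-matched to 1:1 plasma:PBS and quantified by LC-MS/MS. Fraction bound = ([plasma] – [PBS]) / [plasma]. Run in triplicate.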

[6] = mouse, liver microsomes, pH 7.4

| microsomal CLint at 1 μM ([1]; human, liver microsomes, pH 7.4) [µL/min/mg] | half-life at 1 μM [3, 6] [min] | microsomal CLint at 1 μM [3, 6] [µL/min/mg] | Structure (SMILES) | Intrinsic Clearance ([1]; human liver microsomes) [µL/min/mg] | reduction of biofilm formation (S. aureus ATCC 29213) | MRSA in blood or kidney of the survived mice (MRSA [2]) | mice survival (MRSA [2]; C57BL/6J mice, 50 mg/kg i.p. at 1 h and 5 h post infection, 14 days) [%] | Intrinsic Clearance ([3]; mouse liver microsomes 1 mg/mL, 1 μM compound) [µL/min/mg] | T1/2 ([3]; mouse liver microsomes 1 mg/mL, 1 μM compound, 37 °C) [min] | inhibition of biofilm formation (MRSA [4]) | Plasma Protein Binding, Bound [5] [%] | Plasma Protein Binding, Free [5] [%] | biofilm reduction, comparison of PTM with PTM-2t (MRSA [4]) |
| --- | --- | --- | --- | --- | --- | --- | --- | --- | --- | --- | --- | --- | --- |
| – | – | – | CCSC1CC(=O)C(C)(CCC(=O)Nc2c(O)ccc(C(=O)O)c2O)C2C3CC4CC12CC4(C)O3 (centres unmarked) [2t] | 32.0 | over 95% | a significant number of MRSAs was still present | 80 | 46 | 15.0 | dose-dependently inhibited | 35.0 | 65.0 | – |
| 14 | 13.6 | 51 | CC12C[C@@]34C=CC(=O)[C@@](C)(CCC(=O)Nc5c(O)ccc(C(=O)O)c5O)C3[C@H](CC1C4)O2 (some centres unmarked) [PTM, platensimycin, reference compound] | – | over 95% | – | – | – | – | dose-dependently inhibited | 66.0 | – | reduced more biofilm from MRSA than PTM-2t |
| – | – | – | CN[C@H](CC(C)C)C(=O)N[C@H]1C(=O)N[C@@H](CC(N)=O)C(=O)N[C@H]2C(=O)N[C@H]3C(=O)N[C@H](C(=O)N[C@H](C(=O)O)c4cc(O)cc(O)c4-c4cc3ccc4O)[C@H](O)c3ccc(c(Cl)c3)Oc3cc2cc(c3O[C@@H]2O[C@H](CO)[C@@H](O)[C@H](O)[C@H]2O[C@H]2C[C@](C)(N)[C@H](O)[C@H](C)O2)Oc2ccc(cc2Cl)[C@H]1O [vancomycin, reference compound] | – | – | Only a few MRSA were present | – | – | – | – | – | – | – |
